Experimental data from different studies.
CXCR4: C-X-C chemokine receptor type 4 (CXCR4, Homo sapiens, UniProt P61073)
SRC: Proto-oncogene tyrosine-protein kinase Src (SRC, Homo sapiens, UniProt P12931)
PLA2G5: Phospholipase A2 group V (PLA2G5, Homo sapiens, UniProt P39877)
CDK9 with cyclin T1: Cyclin-dependent kinase 9, with cyclin T1 (CDK9, Homo sapiens, UniProt P50750)
MDH2: Malate dehydrogenase, mitochondrial (MDH2, Sus scrofa, UniProt P00346)
AKT1: RAC-alpha serine/threonine-protein kinase (AKT1, Homo sapiens, UniProt P31749)
MERTK: Tyrosine-protein kinase Mer (MERTK, Homo sapiens, UniProt Q12866)

| SMILES | target | assay | conditions | IC50 |
| --- | --- | --- | --- | --- |
| C/C(=C\C(=O)OCCCCCCCCC(=O)O)C[C@@H]1OC[C@H](C[C@@H]2O[C@H]2[C@@H](C)[C@H](C)O)[C@@H](O)[C@H]1O | CXCR4 | calcium signal, antagonist |  | > 100 µM |
| c1ccc(-n2cc(CCN(Cc3nc(C4CC4)no3)Cc3nc(C4CC4)no3)cn2)cc1 | CXCR4 | β-arrestin recruitment |  | 200 µM |
| Cc1cnc(-c2ccc(-c3ccc(NC(=O)Nc4c(F)cc(F)cc4F)cc3F)c3c2C(=O)NC3)[nH]1 | SRC | enzyme activity, inhibitor |  | 0.0004 µM |
| [Na+].[Na+].[Na+].[O]=[V]([O-])([O-])[O-] | Tyrosine-protein phosphatase non-receptor type 6 (PTPN6, Homo sapiens, UniProt P29350) | enzyme activity, inhibitor, absorbance |  | 4.4 µM |
| CCN(CC)CCOc1ccc2c(c1)C(=O)c1cc(OCCN(CC)CC)ccc1-2 | Acetylcholinesterase (ACHE, Homo sapiens, UniProt P22303) | enzyme activity, inhibitor |  | 0.0646 µM |
| CC(=O)c1cccc(/N=N/c2cc(/C=C/C(=O)O)ccc2O)c1 | PLA2G5 | enzyme activity, inhibitor, Ellman |  | 43.9 µM |
| CS(=O)(=O)c1ncc(N(Cc2ccccc2)Cc2ccco2)c(C(=O)Nc2ccccc2Cl)n1 | CXCR4 | β-arrestin recruitment, antagonist |  | 40 µM |
| COc1c(C(=O)/C=C(\O)c2ccccc2)ccc2occc12 | CDK9 with cyclin T1 | enzyme activity, inhibitor, ADP detection |  | > 100 µM |
| CC(C)(C)n1nc(-c2ccc3nc(OC4CC4)ccc3c2)c(C(N)=O)c1N | Calcium/calmodulin-dependent protein kinase kinase 2 (CAMKK2, Homo sapiens, UniProt Q96RR4) | cell-free assay |  | > 10 µM |
| Nc1ncnc2c1c(Cc1cccc3ccccc13)nn2CC1CCNCC1 | SRC | enzyme activity, inhibitor |  | > 20 µM |
| CCN(CC)CCOCCN(Cc1ccccc1)Cc1nc(Cc2ccccc2)no1 | CXCR4 | β-arrestin recruitment |  | 398 µM |
| CC(C)NCCCC[C@H](NC(=O)[C@H]1CCC(=O)N[C@@H](Cc2ccccc2)C(=O)N[C@@H](Cc2ccc(O)cc2)C(=O)N[C@@H](CCCCNC(C)C)C(=O)N[C@H](CCCNC(=N)N)C(=O)N[C@@H](Cc2ccc3ccccc3c2)C(=O)NCC(=O)N1)C(N)=O | CXCR4 | ligand displacement, radioligand |  | 0.0248 µM |
| Cc1ccc(S(=O)(=O)Nc2ccc(-c3nc4cc(NS(=O)(=O)c5ccc(C)cc5)ccc4o3)cc2)cc1 | MDH2 | enzyme activity, inhibitor |  | > 62.5 µM |
| CCn1ncc2c1-c1cnc(N)c(c1)O[C@H](C)c1cc(F)ccc1-c1nn(C)nc1C2 | NT-3 growth factor receptor (NTRK3, Homo sapiens, UniProt Q16288) | enzyme activity, inhibitor, radiometric |  | 0.154 µM |
| COc1ccc(S(=O)(=O)Nc2ccc3oc(-c4ccc(NC(=O)C5CCN(C(C)=O)CC5)cc4)nc3c2)cc1 | MDH2 | enzyme activity, inhibitor |  | > 62.5 µM |
| COc1cc(/C=C/C(=O)c2ccc(NC(=O)c3ccccc3CN3C(=O)c4ccccc4C3=O)cc2)cc(OC)c1OC | Tubulin beta-5 chain (TUBB, Homo sapiens, UniProt P07437) | tubulin polymerisation, inhibitor, ELISA |  | 2.32 µM |
| CC(C)(C)n1nc(-c2cnc3cc(OC4CC4)ccc3c2)c(C(N)=O)c1N | AKT1 | cell-free assay |  | > 10 µM |
| Cc1ccc(C(=O)Nc2ccc(Oc3cc4cnn(C)c4cc3-c3cn[nH]c3)c(F)c2)c(=O)n1-c1ccc(F)cc1 | MERTK | cell growth or viability, ATP luminescence |  | 0.01 µM |
| O=c1cc(-c2ccc3c(c2)OCO3)oc2c1ccc1occc12 | CDK9 with cyclin T1 | enzyme activity, inhibitor, ADP detection |  | 31.4 µM |
| C=CC(=O)Nc1ccc(N2CCC[C@@H](Nc3ncc(Cl)c(-c4c[nH]c5ccccc45)n3)C2)cc1C | CDK9 with cyclin T1 | enzyme activity, inhibitor, FRET |  | 0.165 µM |
| CCN1CCN(Cc2ccc(NC(=O)c3ccc(C)c(NC(=O)c4cncc(I)c4)c3)cc2C(F)(F)F)CC1 | Ephrin type-A receptor 2 (EPHA2, Homo sapiens, UniProt P29317) | enzyme activity, inhibitor, ADP detection |  | 0.578 µM |

| SMILES | target | assay | conditions | IC50 |
| --- | --- | --- | --- | --- |
| COc1ccc(S(=O)(=O)Nc2ccc3oc(-c4ccc(NS(=O)(=O)c5cc(F)ccc5OC)cc4)nc3c2)cc1 | MDH2 | enzyme activity, inhibitor |  | > 62.5 µM |
| NCc1ccc(Nc2ncc(F)c(Nc3ccccc3)n2)cc1 | Activin receptor type-1 (ACVR1, Homo sapiens, UniProt Q04771) | enzyme activity, inhibitor | lysate | > 10 µM |
| COc1ccc2c(Oc3ccc4c(C(=O)Nc5ccccc5N)cccc4c3)ccnc2c1 | AKT1 | enzyme activity, inhibitor |  | > 0.5 µM |
| CC(C)=CCC/C(C)=C/Cc1ccc[n+](CC(P(=O)([O-])O)P(=O)(O)O)c1 (stereo not drawn) | Geranylgeranyl pyrophosphate synthase (GGPS1, Homo sapiens, UniProt O95749) | enzyme activity, inhibitor |  | 10 µM |
| O=S(=O)(Nc1ccc(-c2nc3cc(NS(=O)(=O)c4ccc(Br)cc4)ccc3o2)cc1)c1ccc(Br)cc1 | MDH2 | enzyme activity, inhibitor |  | > 62.5 µM |
| CN1CCN(c2ccc(Nc3ncc4cc(C#N)c(=O)n(C5CCCC5)c4n3)cc2)CC1 | Cyclin-dependent kinase 1, with cyclin A (CDK1, Homo sapiens, UniProt P06493) | enzyme activity, inhibitor |  | 7.41 µM |
| CNC(=O)c1cc2c(Oc3ccc(NC(=O)C4(C(=O)Nc5ccc(F)cc5)CC4)cc3)ccnc2cc1OC | MERTK | enzyme activity, inhibitor, TR-FRET |  | 0.003 µM |
| O=S(=O)(Nc1ccc(-c2nc3cc(NS(=O)(=O)c4ccccc4Cl)ccc3o2)cc1)c1ccccc1Cl | MDH2 | enzyme activity, inhibitor |  | > 62.5 µM |
| CC(=O)c1ccc(/N=N/c2cc(/C=C/C(=O)O)ccc2O)cc1 | PLA2G5 | enzyme activity, inhibitor, Ellman |  | 42.5 µM |
| CC1=C(/C=C/C(C)=C/C=C/C(C)=C/C(=O)O)C(C)(C)CCC1 | Prothrombin (Rattus norvegicus, UniProt P18292) | enzyme activity, inhibitor |  | 163 µM |
| Nc1nc(N)c2nc(CNc3cccc4ccccc34)cnc2n1 | Cytochrome P450 2C9 (CYP2C9, Homo sapiens, UniProt P11712) | enzyme activity, inhibitor, luciferase |  | 11 µM |
| O=S(=O)(Nc1ccc(-c2nc3cc(NS(=O)(=O)c4ccc(C(F)(F)F)cc4)ccc3o2)cc1)c1ccc(C(F)(F)F)cc1 | MDH2 | enzyme activity, inhibitor |  | > 62.5 µM |
| CCS(=O)(=O)c1ncc(N(Cc2ccccc2)Cc2ccco2)c(C(=O)Nc2ccccc2F)n1 | CXCR4 | β-arrestin recruitment, antagonist |  | 50 µM |
| COc1c(Br)cccc1C(=O)Nc1ccc(Sc2nc3ccccc3s2)cc1 | MDH2 | enzyme activity, inhibitor |  | > 62.5 µM |
| O=C(O)/C=C\C(=O)Nc1ccc(S(=O)(=O)Nc2ncccn2)cc1 | Dipeptidyl peptidase 4 (DPP4, Homo sapiens, UniProt P27487) | enzyme activity, inhibitor, fluorescence |  | 54.6 µM |
| Cc1n[nH]c2nncnc12 | deoD (Escherichia coli, UniProt P0ABP8) | enzyme activity, inhibitor | pH 7 | ~700 µM |
| O=C(O)c1cc(O)c(O)c(O)c1 | PLA2G5 | enzyme activity, inhibitor, Ellman |  | 9.79 µM |
| CCc1ccc(NC(=O)c2nc(S(C)(=O)=O)ncc2N(Cc2ccccc2)Cc2ccco2)cc1 | CXCR4 | β-arrestin recruitment, antagonist |  | 13 µM |
| Nn1cnnc1O | DNA dC->dU-editing enzyme APOBEC-3A (Homo sapiens, UniProt P31941) | enzyme activity, inhibitor |  | > 100 µM |
| Cc1noc(C)c1CN(C(=O)CCc1nc(Cc2ccccc2)no1)c1ccccc1 | CXCR4 | β-arrestin recruitment |  | 200 µM |
| Cc1ccc(S(=O)(=O)Nc2ccc(-c3nc4ccc(NS(=O)(=O)c5ccc(C)cc5)cc4[nH]3)cc2)cc1 | MDH2 | enzyme activity, inhibitor |  | > 62.5 µM |
